Activity calls are given as the source filed them. The rule behind the calls is not given here.
How the values were obtained:
[1] = tested on: HT-29; assay: Cytotoxicity against human HT-29 cells; assay type: functional, cell-based
Method in brief: (§1)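 Paired cancer (HT-29 colon) and normal (CCD-112CoN colon) human cell lines, same screening method for both. Paclitaxel and etoposide as positive controls. IC50 from nonlinear regression. Triplicate measurements, representative of two independent experiments.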

[2] = target: DNA topoisomerase 2-alpha (Homo sapiens) (UniProt P11388); assay: Inhibition of topoisomerase 2-alpha (unknown origin)-mediated relaxation of supercoiled pBR322 DNA at 100 uM by ethidium bromide staining based agarose gel electrophoresis
Sequence of DNA topoisomerase 2-alpha (Homo sapiens) (P11388 whole entry): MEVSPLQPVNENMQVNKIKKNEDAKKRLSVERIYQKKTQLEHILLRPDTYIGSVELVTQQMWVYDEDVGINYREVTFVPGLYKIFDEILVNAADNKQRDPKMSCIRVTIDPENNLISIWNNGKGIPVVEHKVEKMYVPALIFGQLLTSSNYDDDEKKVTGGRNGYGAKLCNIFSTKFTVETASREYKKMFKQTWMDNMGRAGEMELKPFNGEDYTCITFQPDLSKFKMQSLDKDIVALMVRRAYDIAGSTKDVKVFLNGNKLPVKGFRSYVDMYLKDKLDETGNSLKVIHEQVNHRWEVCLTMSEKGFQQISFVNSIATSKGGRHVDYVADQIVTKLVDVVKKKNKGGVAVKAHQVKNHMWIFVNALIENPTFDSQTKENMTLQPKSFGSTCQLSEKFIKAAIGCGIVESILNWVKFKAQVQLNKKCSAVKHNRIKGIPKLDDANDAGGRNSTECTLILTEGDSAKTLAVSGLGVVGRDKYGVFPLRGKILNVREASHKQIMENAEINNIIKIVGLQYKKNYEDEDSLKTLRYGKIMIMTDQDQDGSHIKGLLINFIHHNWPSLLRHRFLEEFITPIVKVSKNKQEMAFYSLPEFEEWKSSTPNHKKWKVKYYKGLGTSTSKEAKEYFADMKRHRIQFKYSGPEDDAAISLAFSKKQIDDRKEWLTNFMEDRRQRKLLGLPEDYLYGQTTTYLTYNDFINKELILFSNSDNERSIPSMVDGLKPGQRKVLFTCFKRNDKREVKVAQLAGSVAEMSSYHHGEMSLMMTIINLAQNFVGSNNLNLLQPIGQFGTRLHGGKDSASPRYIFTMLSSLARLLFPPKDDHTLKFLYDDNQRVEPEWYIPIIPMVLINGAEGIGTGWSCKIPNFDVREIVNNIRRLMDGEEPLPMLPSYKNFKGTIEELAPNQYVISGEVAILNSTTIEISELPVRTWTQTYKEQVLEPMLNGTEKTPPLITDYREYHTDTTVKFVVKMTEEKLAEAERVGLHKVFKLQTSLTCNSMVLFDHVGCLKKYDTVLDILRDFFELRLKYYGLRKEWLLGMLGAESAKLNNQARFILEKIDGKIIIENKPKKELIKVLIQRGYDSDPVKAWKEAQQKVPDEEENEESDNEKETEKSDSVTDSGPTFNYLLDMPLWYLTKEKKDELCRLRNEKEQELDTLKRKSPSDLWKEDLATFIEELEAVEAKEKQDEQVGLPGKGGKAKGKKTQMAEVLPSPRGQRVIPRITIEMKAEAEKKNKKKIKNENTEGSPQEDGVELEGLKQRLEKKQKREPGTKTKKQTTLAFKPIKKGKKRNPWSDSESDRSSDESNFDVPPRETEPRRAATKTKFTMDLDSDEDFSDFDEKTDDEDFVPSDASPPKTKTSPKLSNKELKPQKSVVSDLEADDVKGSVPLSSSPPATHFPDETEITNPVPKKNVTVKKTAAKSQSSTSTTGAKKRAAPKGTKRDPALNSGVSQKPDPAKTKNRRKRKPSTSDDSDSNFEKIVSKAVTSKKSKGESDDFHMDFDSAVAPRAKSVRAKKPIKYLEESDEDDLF

[3] = Cytotoxicity against human CCD-112CoN cells; assay type: cell-based; method in brief: as §1
[4] = tested on: Mus musculus; assay: Toxicity in immunodeficient NCr nu/nu mouse xenografted with human HT-29 cells at 5 to 20 mg/kg, ip qd for 4 days administered from day 3 to day 6 post-implantation; assay type: organism-based; parameters: dose 5-20 mg/kg, route intraperitoneal; conditions: in vivo, 96 h
Method in brief: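 NCr nu/nu mice bearing hollow-fibre HT-29 implants. Dosed ip once daily for 4 days at 5.0–20.0 mg/kg in 13% DMSO/25% Cremophor/water. Body weight recorded daily and signs of toxicity observed until sacrifice on day 7.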

[5] = tested on: HT-29; assay: Induction of apoptosis in human HT-29 cells assessed as early apoptotic cells at 5 uM after 72 hrs by flow cytometry (reference value: 3.93%); assay type: functional
[6] = tested on: HT-29; assay: Antitumor activity against human HT-29 cells xenografted in immunodeficient NCr nu/nu mouse assessed as inhibition of cell growth at 10 to 20 mg/kg, ip qd for 4 days administered from day 3 to day 6 post-implantation measured on day 7; assay type: functional, organism-based
Method in brief: (§2)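 HT-29 human colon cancer cells in hollow fibres implanted in 8–9-week-old NCr nu/nu mice. Drug in DMSO/Cremophor, diluted with water to 13% DMSO and 25% Cremophor. Doses 5.0–20.0 mg/kg ip once daily for 4 days (days 3–6); vehicle control; paclitaxel 5 mg/kg. Fibres retrieved day 7. Modified MTT net growth (day 7 minus day 0) relative to vehicle; n=3 treated; Student's t test.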

[7] = tested on: HT-29; assay: Induction of apoptosis in human HT-29 cells assessed as late apoptotic cells at 1 uM after 72 hrs by flow cytometry (reference value: 8.60%); assay type: functional
[8] = tested on: HT-29; assay: Antitumor activity against human HT-29 cells xenografted in ip dosed immunodeficient NCr nu/nu mouse assessed as inhibition of cell growth administered qd for 4 days from day 3 to day 6 post-implantation measured on day 7; assay type: functional, organism-based; method in brief: as §2
[9] = tested on: HT-29; assay: Induction of apoptosis in human HT-29 cells assessed as caspase-3 activation by measuring cleaved caspase-3 level at 1 to 10 uM after 24 hrs by western blot analysis; assay type: functional, cell-based
Method in brief: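 HT-29 cells exposed 24 h to a range of concentrations. Lysed in NP-40/HEPES pH 7.5/0.5 M NaCl buffer with protease and phosphatase inhibitors. Resolved on 4–15% SDS-PAGE and immunoblotted with rabbit monoclonal cleaved caspase-3 (Asp175) antibody. Representative of three independent experiments.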

[10] = tested on: HT-29; assay: Induction of apoptosis in human HT-29 cells assessed as early apoptotic cells at 1 uM after 72 hrs by flow cytometry (reference value: 3.93%); assay type: functional
[11] = tested on: HT-29; assay: Antitumor activity against human HT-29 cells xenografted in immunodeficient NCr nu/nu mouse assessed as inhibition of cell growth at 5 mg/kg, ip qd for 4 days administered from day 3 to day 6 post-implantation measured on day 7; assay type: functional, organism-based; parameters: dose 5 mg/kg; method in brief: as §2
[12] = tested on: HT-29; assay: Induction of apoptosis in human HT-29 cells assessed as late apoptotic cells at 5 uM after 72 hrs by flow cytometry (reference value: 8.60%); assay type: functional

Row | SMILES | IC50 [1] [µM] | inhibition [2] | IC50 [3] [µM] | other results
1 | COc1cc2c(OC)c3c(c(-c4ccc5c(c4)OCO5)c2cc1OC)C(=O)OC3 [JUSTICIDIN A] | > 10 | – | – | –
2 | COc1cc2c(O[C@@H]3O[C@H](CO)[C@@H](O)[C@H](O)[C@H]3O)c3c(c(-c4ccc5c(c4)OCO5)c2cc1OC)C(=O)OC3 | > 10 | – | – | –
3 | COc1cc2c(O[C@@H]3OC[C@H](O)[C@H](O)[C@H]3O)c3c(c(-c4ccc5c(c4)OCO5)c2cc1OC)C(=O)OC3 [ACUTISSIMALIGNAN A] | 3.2 | inactive | > 100 | –
4 | COc1cc2c(O[C@@H]3OC[C@H](OC(C)=O)[C@H](OC(C)=O)[C@H]3O)c3c(c(-c4ccc5c(c4)OCO5)c2cc1OC)C(=O)OC3 | 0.17 | inactive | > 100 | Activity [4]: Non-toxic; Activity [5]: 30.3%; inhibition [6]: Active; Activity [7]: 27.3%; inhibition [8]: Dose-dependent effect; Activity [9]: Active; Activity [10]: 28.2%; inhibition [11]: inactive; Activity [12]: 38%
5 | COc1cc2c(O[C@@H]3OC[C@H](OC(C)=O)[C@H](O)[C@H]3O)c3c(c(-c4ccc5c(c4)OCO5)c2cc1OC)C(=O)OC3 | 1.8 | – | – | –
6 | CC(=O)O[C@H]1C(=O)[C@@]2(C)[C@H]([C@H](OC(=O)c3ccccc3)[C@]3(O)C[C@H](OC(=O)[C@H](O)[C@@H](NC(=O)c4ccccc4)c4ccccc4)C(C)=C1C3(C)C)[C@]1(OC(C)=O)CO[C@@H]1C[C@@H]2O [PACLITAXEL] | – | – | 23 | –
7 | COc1cc2c(O[C@@H]3OC[C@H](O)[C@H](OC(C)=O)[C@H]3O)c3c(c(-c4ccc5c(c4)OCO5)c2cc1OC)C(=O)OC3 | 1.8 | – | – | –
8 | COc1cc([C@@H]2c3cc4c(cc3[C@@H](O[C@@H]3O[C@@H]5CO[C@@H](C)O[C@H]5[C@H](O)[C@H]3O)[C@H]3COC(=O)[C@H]23)OCO4)cc(OC)c1O [ETOPOSIDE] | – | – | – | Activity [5]: 12.5%; Activity [7]: 19.8%; Activity [9]: inactive; Activity [10]: 12.9%; Activity [12]: 25.3%
9 | COc1cc2c(O)c3c(c(-c4ccc5c(c4)OCO5)c2cc1OC)C(=O)OC3 [DIPHYLLIN] | 7.6 | – | – | –
10 | COc1cc2c(O[C@@H]3OC[C@H](OC(C)=O)[C@H](OC(C)=O)[C@H]3OC(C)=O)c3c(c(-c4ccc5c(c4)OCO5)c2cc1OC)C(=O)OC3 | 0.11 | inactive | – | –

Reference: ChEMBL document CHEMBL3297715, “Potent cytotoxic arylnaphthalene lignan lactones from Phyllanthus poilanei” (J Nat Prod, 2014)
